FLuc act counter – affects firefly luciferase, flagging false hits in luciferase stimulation screens. ATPlite luciferase biochemical, luminescence, 10 min; 0 = ATP-free wells, 1 = DMSO control. AID 1027. 200,000 tested, under 10 active. P08659. activation factor at 10 µM;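 active means luciferase activation factor, scaled between plate controls, of at least 2 with compound at 10 µM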
Target sequence (P08659 whole entry, looked up): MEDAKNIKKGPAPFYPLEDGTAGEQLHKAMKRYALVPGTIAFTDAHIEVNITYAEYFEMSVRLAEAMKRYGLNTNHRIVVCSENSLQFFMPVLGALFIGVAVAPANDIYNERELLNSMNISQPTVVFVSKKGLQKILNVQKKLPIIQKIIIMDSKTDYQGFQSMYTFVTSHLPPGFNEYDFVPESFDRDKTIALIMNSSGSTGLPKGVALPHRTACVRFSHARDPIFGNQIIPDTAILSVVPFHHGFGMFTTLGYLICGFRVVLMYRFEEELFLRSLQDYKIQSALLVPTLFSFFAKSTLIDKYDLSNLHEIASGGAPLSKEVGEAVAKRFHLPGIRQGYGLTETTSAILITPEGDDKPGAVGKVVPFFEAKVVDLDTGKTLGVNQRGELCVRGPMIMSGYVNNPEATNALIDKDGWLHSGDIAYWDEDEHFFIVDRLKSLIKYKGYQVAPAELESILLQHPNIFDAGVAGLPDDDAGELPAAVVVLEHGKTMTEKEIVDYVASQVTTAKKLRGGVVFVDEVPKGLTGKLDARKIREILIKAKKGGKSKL
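assay system = Luciferase/luciferin detection reagent, cell-free biochemical luciferase assay | also added = ATP substrate | times = 10 min post-reagent at room temperature | measured by = luminescence from luciferase reaction | measure = luciferase activation, seen as luminescence increase over controls | benchmarks = low control with PBS replacing ATP, high control enzyme plus ATP without compound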
STAT1 activator – activators of IFN-gamma induced STAT1 signaling | NIH 3T3 STAT1-luciferase reporter, luminescence; 100% = IFN-gamma alone, no compound | activation (% of control), % at 5.5 µM | 200,000 compounds, 2.6% hits;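 active means activation above the screen-wide mean activation plus 3 SD, cut at about 130% in these data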;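 further: raw ratio to IFN-gamma control signal so 100% means no change and 0% no light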
STAT1 inh – reduces IFN-gamma driven STAT1 reporter signal; NIH 3T3 STAT1-luciferase reporter, luminescence; inhibition, % at 5.5 µM; 200,000 compounds, 0.35% hits;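 active means inhibition above a set limit, the mean inhibition across all tested compounds plus 3 SD, cut at about 34% in these data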;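 further: 0% = IFN-gamma with DMSO and 100% = IFN-gamma with 300 µM nifuroxazide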
FLuc inh counter – counter-screen for luciferase assay inhibitors: firefly luciferase inhibition. ATPLite firefly luciferase biochemical luminescence, 10 min. 200,000 compounds, 1.5% hits. P08659. inhibition, % at 10 µM;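 active means inhibition above about 50% when tested at 10 µM, limit read from the data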
STAT3 inh – STAT3 signaling inhibition; U3A cells, IL-6 STAT3-luciferase reporter, luminescence; host cell line lacks STAT1; inhibition, % at 5.5 µM; 190,000 compounds, 0.89% hits; AID 862;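 active means inhibition above the mean inhibition across all screened compounds plus 3 SD, cut at about 44% in these data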;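 further: 0% = DMSO only wells and 100% = 100 µM nifuroxazide control wells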
STAT3 activator – activators of IL-6 induced STAT3 signaling; 190,000 compounds, 0.91% hits; U3A cells, IL-6 STAT3-luciferase reporter, luminescence; 100% = signal with IL-6 EC80 alone; activation (% of control), % at 5.6 µM;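 active means activation above the screen-wide mean of compound activation plus 3 SD, cut at about 130% in these data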;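 further: 0% = background luminescence of wells with medium and substrate only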
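System – human U3A cells carrying STAT3-luciferase construct · Probe or stimulus – Interleukin-6, 33 ng/mL · Schedule – compound 1 h, then IL-6 6 h at 37 °C · Signal – luminescence from STAT3-driven luciferase reporter · Evaluation – percent of IL-6-only median luminescence · Benchmarks – IL-6-only high control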
* hit, by the source's call. Rows were chosen to be rich in hits. Some 4.9% of all compounds tested hit in one or more screens of this group.

What do the screens show for `Cc1nn(Cc2ccccc2)c(Cl)c1C(=O)NCCc1ccccc1`?
FLuc act counter: 0.9; STAT1 activator: 149.3*; STAT1 inh: -54.3; FLuc inh counter: 13.2; STAT3 inh: -8.6; STAT3 activator: 112.8

Results for c1ccc(-c2noc(C3CCCCC3)n2)nc1 ?
FLuc act counter: 0.6; STAT1 activator: 130.8*; STAT1 inh: -33.7; FLuc inh counter: 35.2; STAT3 inh: 11.7; STAT3 activator: 93.8

How did COc1ccc2cc(-c3cc(C(=O)O)c4ccccc4n3)ccc2c1 do in these assays?
FLuc act counter: 0; STAT1 activator: 36.4; STAT1 inh: 72.7*; FLuc inh counter: 98.2*; STAT3 inh: 95.4*; STAT3 activator: 16.6

What do the screens show for `Cc1[nH]nc2c1C(c1cc(Br)cs1)C(C#N)=C(N)O2` (stereo not given)?
FLuc act counter: 1; STAT1 activator: 102.3; STAT1 inh: -3.0; FLuc inh counter: -2.4; STAT3 inh: -5.9; STAT3 activator: 106.0

How did Nc1ccc2nc(-c3ccc(N)c(Cl)c3)[nH]c2c1 do in these assays?
FLuc act counter: 0.5; STAT1 activator: 132.0*; STAT1 inh: -49.2; FLuc inh counter: 52.3*; STAT3 inh: 34.7; STAT3 activator: 72.1

How did COc1cc([N+](=O)[O-])ccc1NC(=S)NC(=O)CC(C)(C)C do in these assays?
FLuc act counter: 1.1; STAT1 activator: 107.4; STAT1 inh: -11.1; FLuc inh counter: -7.1; STAT3 inh: -3.9; STAT3 activator: 107.4

How did CC(C)C(=O)Nc1ccc(C(=O)Nc2ccc(Br)cc2F)cc1 do in these assays?
FLuc act counter: 1.1; STAT1 activator: 114.0; STAT1 inh: -16.2; FLuc inh counter: -5.9; STAT3 inh: 20.5; STAT3 activator: 84.6

How did COC(=O)c1cccc(NC(=O)/C=C/c2ccc3c(c2)OCO3)c1 do in these assays?
FLuc act counter: 0.3; STAT1 activator: 92.5; STAT1 inh: 8.4; FLuc inh counter: 69.2*; STAT3 inh: 18.5; STAT3 activator: 83.2

How did NC(=O)c1ccc(NC(=O)c2ccc(CN3CCOCC3)cc2)cc1 do in these assays?
FLuc act counter: 1; STAT1 activator: 102.8; STAT1 inh: -3.1; FLuc inh counter: 0.8; STAT3 inh: -3.5; STAT3 activator: 103.1

Results for Cc1n(C)c2cc(Cl)ccc2[n+]1Cc1ccccc1 ?
FLuc act counter: 1; STAT1 activator: 92.6; STAT1 inh: 7.7; FLuc inh counter: -3.6; STAT3 inh: 10.8; STAT3 activator: 95.5

What do the screens show for `Fc1ccc(-c2nc3n(n2)Cc2ccccc2-3)cc1`?
FLuc act counter: 0.3; STAT1 activator: 113.6; STAT1 inh: -14.7; FLuc inh counter: 74.7*; STAT3 inh: -14.8; STAT3 activator: 116.7

How did Cc1ccc(CSC2=Nc3ccccc3C3=NC(=O)CN23)cc1 do in these assays?
FLuc act counter: 1; STAT1 activator: 113.2; STAT1 inh: -16.4; FLuc inh counter: -2.6; STAT3 inh: 16.0; STAT3 activator: 89.5

What do the screens show for `CCN(CC)CCCNC(=O)c1cc(-c2ccc(Cl)cc2)on1`?
FLuc act counter: 1.1; STAT1 activator: 99.2; STAT1 inh: 0.8; FLuc inh counter: -5.6; STAT3 inh: 10.7; STAT3 activator: 95.3

How did O=C(CSc1ccccc1)Nc1cc(S(=O)(=O)N2CCOCC2)ccc1N1CCOCC1 do in these assays?
FLuc act counter: 1.1; STAT1 activator: 96.5; STAT1 inh: 3.1; FLuc inh counter: -5.5; STAT3 inh: -2.5; STAT3 activator: 104.0

What do the screens show for `Cc1nc(NC(=O)c2ccc(Br)s2)sc1C(=O)N(C)C`?
FLuc act counter: 0.6; STAT1 activator: 138.2*; STAT1 inh: -41.4; FLuc inh counter: 39.6; STAT3 inh: -5.9; STAT3 activator: 108.1

What do the screens show for `c1ccc(OCc2nc3ccccc3[nH]2)cc1`?
FLuc act counter: 0.7; STAT1 activator: 129.1*; STAT1 inh: -31.5; FLuc inh counter: 34.3; STAT3 inh: 11.1; STAT3 activator: 93.8

Results for O=C(/C(C=Nc1cc2c(oc1=O)CCCC2=O)=C(\O)c1ccccc1)c1ccccc1 ?
FLuc act counter: 1.1; STAT1 activator: 149.3*; STAT1 inh: -56.7; FLuc inh counter: -5.5; STAT3 inh: 13.1; STAT3 activator: 94.0

Results for COc1ccc(NC(=O)Nc2ccc(N(C)C)cc2)cc1 ?
FLuc act counter: 0.8; STAT1 activator: 137.0*; STAT1 inh: -40.1; FLuc inh counter: 21.8; STAT3 inh: -3.7; STAT3 activator: 103.9

Results for CC1Oc2ccccc2N(CC(=O)c2ccc(F)cc2)C1=O (stereo not given) ?
FLuc act counter: 1; STAT1 activator: 102.9; STAT1 inh: -4.0; FLuc inh counter: -4.2; STAT3 inh: 14.8; STAT3 activator: 96.8

How did CCOC(=O)/C(=N\Nc1ccccc1Cl)N1CCN(c2ccccc2OC)CC1 do in these assays?
FLuc act counter: 1.1; STAT1 activator: 94.4; STAT1 inh: 5.7; FLuc inh counter: -5.5; STAT3 inh: 3.1; STAT3 activator: 104.0

What do the screens show for `CCn1c(/N=C/c2c[nH]c3ccccc23)nc2ccccc21`?
FLuc act counter: 0.4; STAT1 activator: 108.2; STAT1 inh: -9.0; FLuc inh counter: 57.2*; STAT3 inh: 12.8; STAT3 activator: 97.3

Results for O=C(O)C1CCN(C(=O)CSc2nc3ccccc3s2)CC1 ?
FLuc act counter: 1; STAT1 activator: 97.0; STAT1 inh: 1.5; FLuc inh counter: -2.0; STAT3 inh: 7.0; STAT3 activator: 103.3

Results for Cc1cccc(-n2nnc3c(=O)n(Cc4ccccn4)cnc32)c1 ?
FLuc act counter: 1; STAT1 activator: 103.9; STAT1 inh: -6.5; FLuc inh counter: 2.6; STAT3 inh: 4.9; STAT3 activator: 101.3

Results for CC(C)(C)c1ccc(C(=O)/C=C2\NC(=O)CS2)cc1 ?
FLuc act counter: 0.1; STAT1 activator: 121.0; STAT1 inh: -22.9; FLuc inh counter: 89.1*; STAT3 inh: 40.2; STAT3 activator: 70.9

What do the screens show for `Cc1cc(C)n(CCN(C)C(=O)CCc2nnc(CCC3CCCCC3)o2)n1`?
FLuc act counter: 1.1; STAT1 activator: 140.0*; STAT1 inh: -42.7; FLuc inh counter: -8.1; STAT3 inh: -2.0; STAT3 activator: 107.0

Results for Cc1c(-c2ccccc2)[n+](=O)c2c(n1[O-])CCCCC2 ?
FLuc act counter: 1; STAT1 activator: 103.2; STAT1 inh: -3.5; FLuc inh counter: -4.3; STAT3 inh: -7.0; STAT3 activator: 103.5

How did Cc1nc2ccccn2c1C(=O)/C=C/c1ccc(F)cc1 do in these assays?
FLuc act counter: 0.8; STAT1 activator: 128.7*; STAT1 inh: -31.4; FLuc inh counter: 19.8; STAT3 inh: 19.2; STAT3 activator: 87.9
